Source: PubChem
This excerpt belongs to a sample that is enriched for hits.
HCT116 bCat-KO: primary screen for growth suppressors in beta-catenin knockout HCT116 cells (colon tumor, human); HCT116 beta-catenin knockout viability, CellTiter-Glo, 60 h; stronger effect = lower value; viability, % at 10 µM; hit rate 1.5% among 140,000;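 active means viability at or under a set limit, the compound median less 4 SD, cut at about 6% in these data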;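 further: 0% = Hyamine 1622 control at 20 µM and 100% = untreated cell control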
H69AR growth 86K: proliferation blockers of H69AR lung cancer cells, primary screen, cell-based, human, 86K library; H69AR lung tumor viability, ATP luminescence, 72 h; stronger effect = lower value; viability, % at 10 µM; hit rate 6% among 85,000; AID 598, 2007;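 active means viability at or below 40%; inactive means viability above 40%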;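 further: multidrug resistant small cell line overexpressing MRP-1 efflux transporter; 100% = mean luminescence of untreated control wells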
Lung fibro prol: antiproliferative effect on LL 47 fibroblasts – human, LL 47 cells, CellTiter-Glo luminescence, primary screen. LL 47 human lung fibroblast viability, ATP luminescence; stronger effect = lower value. viability, % at 10 µM. AID 719, 2007. hit rate 1.1% among 85,000;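 active means viability at or below 50% in the single dose screen; inactive means viability above 50%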;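 further: compound exposure lasted 72 h before the ATP readout; 100% = median luminescence of untreated cell-only wells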
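Test system: LL 47 human lung fibroblasts / Quantity: 1,150 cells in each well / Medium: IMEM growth medium with 15% fetal bovine serum / Incubation: 72 h compound exposure at 37 °C after overnight plating / Detection: CellTiter-Glo luminescence measuring cellular ATP / Read-out: % viability versus median cells-only luminescence / Benchmarks: cell-only wells, no compound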
PTEN del growth: growth suppression of PTEN-null HCT116, primary screen, cell-based, CellTiter-Glo; HCT116 PTEN-null viability, 60 h; stronger effect = lower value; viability, % at 10 µM; AID 827, 2007; hit rate 1.2% among 140,000;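 active means viability at or below a set limit, 4 SD under the median of all tested compounds, cut at about 3.7% in these data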;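 further: PTEN knockout HCT116 line with beta catenin targeted HCT116 as companion control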
HUVEC inhibit: inhibitors of HUVEC proliferation, primary screen, cell-based, 384-well | AID 648, 2007 | CellTiter-Glo luminescence, 72 h; stronger effect = lower value | hit rate 1.1% among 86,000 | viability, % at 10 µM (by protocol);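 active means viability at or below 30%; inactive means viability above 30%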;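 further: 100% = median luminescence of DMSO-only cell control wells on each plate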
An asterisk follows results filed as active; / = no result given.

SMILES	HCT116 bCat-KO	H69AR growth 86K	Lung fibro prol	PTEN del growth	HUVEC inhibit
CCOC(=O)c1ccc(N/C=C\C(=O)c2cccc(OC)c2)cc1	76	/	/	83	/
CCCOc1ccc(OCCOCCN2CCc3ccccc3C2)cc1	74	/	/	88	/
CC1CCN(C(=O)c2cc3ccccc3c(=O)o2)CC1	104	/	/	96	/
CCCNc1cc(C)c(C#N)c2nc3ccccc3n12	88	37*	107	87	91
COc1ccc(C(CC(=O)NCc2ccco2)c2ccc(F)cc2)cc1 (stereo unspecified)	86	97	91	83	92
O=C(Oc1c(CN2CCOCC2)cc(Cl)c2cccnc12)c1ccc(F)cc1	5.0*	88	4.5*	1.9*	77
O=C(Nc1ccccc1OC(=O)c1ccc(Cl)cc1)c1ccc(Cl)cc1	61	/	/	70	/
COc1ccc2nc(Nc3nc(CSc4nc5ccccc5[nH]4)cc(=O)[nH]3)nc(C)c2c1	6.1*	/	/	7	/
CC(=O)O[C@@]12CO[C@@H]1C[C@H](O)[C@@]1(C)C(=O)[C@H](O)C3=C(C)[C@@H](OC(=O)[C@H](O)[C@@H](NC(=O)OC(C)(C)C)c4ccccc4)C[C@](O)([C@@H](OC(=O)c4ccccc4)[C@H]21)C3(C)C	/	23*	61	/	59
CCOc1ccc2[nH]c(=O)c(CN(Cc3ccc(F)cc3)C(=O)c3ccco3)cc2c1	34	16*	78	29	49
c1ccc(Cn2ncc3c(NCc4ccco4)ncnc32)cc1	79	53	81	79	70
CCOc1ccc(N(CCC#N)S(=O)(=O)c2ccc(OC)cc2)cc1	62	21*	85	56	80
CCCc1nn(C)c(C(=O)Nc2ccccc2)c1Cl	97	/	/	101	/
Cc1ccc(N=Nc2c(C)[nH][nH]c2=O)c(C)c1	37	24*	91	33	13*
O=C(Nc1nccs1)c1cccc(N2C(=O)c3cccc4c([N+](=O)[O-])ccc(c34)C2=O)c1	1.7*	/	/	1.5*	/
CC1CN(S(=O)(=O)c2cccc(C(=O)Nc3ccc4c(c3)CCC4)c2)CC(C)O1 (stereo unspecified)	52	/	/	64	/
CC1Nc2ccccc2C(=O)N1NS(=O)(=O)c1ccccc1 (stereo unspecified)	96	/	/	101	/
COc1ccc(-c2ncccc2OC(=O)C23CC4CC(CC(C4)C2)C3)cc1	99	/	/	95	/
COc1ccc(-c2nnc(Nc3nc4c(OC)cccc4s3)o2)c(OC)c1	3.7*	33*	50	6	20*
CCc1ccc2nc(N3C(=O)c4oc5ccccc5c(=O)c4C3c3ccc(OC)c(OC)c3)sc2c1 (stereo unspecified)	86	/	/	82	/
Cc1cccc(C(=O)NNC2=C(C(=O)C(F)(F)F)CCC2)c1O	28	25*	65	44	37
N/C(=N\OC(=O)/C=C/c1ccccc1)c1ccccc1	93	39*	105	99	83
CCN(CC)C(=O)c1cc(C(C)(C)C)c(O)c(C(C)(C)C)c1	77	/	/	95	/
Cc1nn(Cc2c(Cl)cccc2Cl)c(Cl)c1/C=C/C(=O)OCC(=O)NCC(F)(F)F	4.2*	/	/	4	/
Cc1nc(N2CCN(c3ccccc3)CC2)[nH]c(=O)c1Cc1cccc2ccccc12	38	22*	57	37	52
SMILES	HCT116 bCat-KO	H69AR growth 86K	Lung fibro prol	PTEN del growth	HUVEC inhibit
O=C(CSc1nnc(-c2cccnc2)n1-c1ccccc1)Nc1ccccc1	86	85	101	101	97
CCOC(=O)c1ccc(Nc2nc(C)cc(=O)[nH]2)cc1	86	88	112	85	96
O=C(Nc1ccc2c(c1)OCCO2)c1ccc(Cl)c([N+](=O)[O-])c1	51	/	/	66	/
O=C(Nc1ccccc1C(F)(F)F)c1cc2ncc(CCCl)cn2n1	90	/	/	95	/
CCCCC(=O)Nc1ccc(C(=O)Nc2ccc(S(=O)(=O)N3CCCC3)cc2)cc1	89	63	42*	94	93
Cc1cc(NC(=O)C2CCCC2)nc2c1c(=O)oc1ccccc12	82	37*	108	77	72
COc1ccc(-c2n[nH]c(C(F)(F)F)c2-c2cc3ccccc3o2)c(O)c1	13	11*	79	13	12*
Cc1sc(N2C(=O)C3C4C=CC(C4)C3C2=O)c(C#N)c1C (stereo unspecified)	88	/	/	95	/
CCN(CC)CCNC(=O)c1ccc(N2CCCCC2)c(NS(=O)(=O)c2ccc(C)cc2)c1	1.8*	77	67	1.8*	66
O=c1c2ccccc2c(C=Nc2cccc(O)c2)c(O)n1-c1ccc2c(c1)OCO2	3.7*	/	/	9	/
